Measured values reported in ChEMBL document CHEMBL2311397, “Design and synthesis of cyclopropylamide analogues of combretastatin-A4 as novel microtubule-stabilizing agents” (J Med Chem, 2013).

Columns and labels:
K562 = experiment: Cytotoxicity against human K562 cells after 48 hrs by MTT assay; format: functional, cell-based
Method in brief: (§1)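 Log-phase cells (40000–50000 cells/mL) grown in DMEM with 10% fetal calf serum (5% CO2, 37 °C) and exposed 48 h to five concentrations, 3–5 replicates. Read-out was MTT with absorbance at 570 nm; IC50 reported as mean ± SD of three independent experiments. Resistant A549 and HeLa sublines were made by stepwise paclitaxel selection; resistance index = IC50(resistant)/IC50(sensitive).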

[1] = Cytotoxicity against human QGY cells after 48 hrs by MTT assay; format: functional, cell-based; method in brief: as §1
SW480 = experiment: Cytotoxicity against human SW480 cells after 48 hrs by MTT assay; format: functional, cell-based; method in brief: as §1
HeLa = experiment: Cytotoxicity against human HeLa cells after 48 hrs by MTT assay; format: functional, cell-based; method in brief: as §1
A549 = experiment: Cytotoxicity against human A549 cells after 48 hrs by MTT assay; format: functional, cell-based; method in brief: as §1
Tubulin (Homo sapiens) = Tubulin (Homo sapiens) (UniProt P68371+Q9H4B7+P0DPH7+P68366+Q13509+Q71U36+P04350+Q3ZCM7+P07437+P68363+Q9BQE3+Q6PEY2+Q13885+Q9BVA1+Q9BUF5); experiment: Activation of tubulin (unknown origin) polymerization at 10 uM; format: protein-complex assay
Method in brief: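 Purified brain tubulin (kit), final 3.0 mg/mL, in 80.0 mM PIPES sesquisodium pH 6.9, 2.0 mM MgCl2, 0.5 mM EGTA, 1 mM GTP, 10.2% glycerol; components prewarmed to 37 °C, reaction started by adding tubulin. A340 read each minute for 1 h. Single-point % stimulation used 10 μM compound; EC50 from 3.75, 7.5, 15, 30, 60 μM.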

Activity (Tubulin (Homo sapiens)) [%]	SMILES	IC50 (K562; Homo sapiens, K562, 48 h) [µM]	IC50 ([1]; qgy) [µM]	IC50 (SW480; Homo sapiens, SW480, 48 h) [µM]	IC50 (HeLa; Homo sapiens, HeLa, 48 h) [µM]	IC50 (A549; Homo sapiens, A549, 48 h) [µM]	IC50 ([1]; Homo sapiens, QGY, 48 h) [µM]	IC50 (A549; a549) [µM]	IC50 (K562; k562) [µM]	IC50 (SW480; sw480) [µM]	IC50 (HeLa; hela) [µM]
	CCOC(=O)C1(C(=O)Nc2ccc(F)cc2)CC1c1cc(OC)c(OC)c(OC)c1 (cis isomer)	63.7	79.1	46.7	62.4	22.4					
25	CCOC(=O)C1(C(=O)Nc2ccc(OC)cc2)CC1c1cc(OC)c(OC)c(OC)c1 (cis isomer) [listing 1 of 2 here]										
	CCOC(=O)[C@]1(C(=O)Nc2ccccc2)C[C@@H]1c1cc(OC)c(OC)c(OC)c1	> 100		31.7	> 100	21.3	38.1				
	CCOC(=O)C1(C(=O)NCCc2ccc(F)cc2)CC1c1cc(OC)c(OC)c(OC)c1 (cis isomer)	> 100		75.1	58.1		> 100	49.3			
	CCOC(=O)C1(C(=O)Nc2ccc(OC)cc2)CC1c1cc(OC)c(OC)c(OC)c1 (cis isomer) [listing 2 of 2 here]	> 100		66.3	81.6	61.4	86.1				
	CCOC(=O)[C@@]1(C(=O)Nc2ccccc2Cl)C[C@H]1c1cc(OC)c(OC)c(OC)c1	> 100		30.1	14.4	17.6	34.3				
	CCOC(=O)C1(C(=O)NCc2ccccc2)CC1c1cc(OC)c(OC)c(OC)c1 (cis isomer)	> 100		89.6	46.5	79.5	> 100				
23.2	CCOC(=O)C1(C(=O)Nc2ccccc2)CC1c1cc(OC)c(OC)c(OC)c1 (cis isomer) [listing 1 of 2 here]										
	COc1cc([C@H]2C[C@]2(CO)C(=O)NCc2ccc(C)cc2)cc(OC)c1OC	> 100		94	57.8	60.7	56.1				
	COc1cc([C@H]2C[C@]2(CO)C(=O)Nc2ccccc2Cl)cc(OC)c1OC	> 100		40.2	45.5	36.7	40.7				
	CCOC(=O)C1(C(=O)Nc2ccccc2[N+](=O)[O-])CC1c1cc(OC)c(OC)c(OC)c1 (stereo in doubt)	56.3		34.1	40.2	24.5	54.1				
	CCOC(=O)C1(C(=O)NCCc2ccccc2F)CC1c1cc(OC)c(OC)c(OC)c1 (trans isomer)		46.8					31.1	79.1	16.9	> 100
	CCOC(=O)[C@@]1(C(=O)Nc2ccccc2)C[C@H]1c1cc(OC)c(OC)c(OC)c1	> 100		> 100	> 100	65.9	48.7				
	CCOC(=O)C1(C(=O)NCCc2ccccc2F)CC1c1cc(OC)c(OC)c(OC)c1 (cis isomer)	> 100			58.2	27.3	34.1			86.3	
	COc1cc([C@@H]2C[C@@]2(CO)C(=O)NCc2ccc(C)cc2)cc(OC)c1OC	> 100		76.3	41.2	46.3	58.7				
	COc1cc([C@H]2C[C@@]2(CO)C(=O)Nc2ccccc2Cl)cc(OC)c1OC	> 100		> 100	> 100	> 100	> 100				
50	CCOC(=O)C1(C(=O)Nc2cccc(Cl)c2)CC1c1cc(OC)c(OC)c(OC)c1 (stereo in doubt; cis) [listing 1 of 2 here]										
	CCOC(=O)C1(C(=O)Nc2ccccc2)CC1c1cc(OC)c(OC)c(OC)c1 (cis isomer) [listing 2 of 2 here]	> 100			> 100	31.5	59.3			49	
	CCOC(=O)C1(C(=O)Nc2cccc(Cl)c2)CC1c1cc(OC)c(OC)c(OC)c1 (stereo in doubt; cis) [listing 2 of 2 here]	52.1	46.3	37.4		25.6					35.1
	CCOC(=O)[C@]1(C(=O)Nc2ccccc2)C[C@H]1c1cc(OC)c(OC)c(OC)c1	> 100		> 100	> 100	37.3	> 100				
